Results on 43 compounds are retold here after ChEMBL document CHEMBL2010745, “Optimization of the First Selective Steroid-11β-hydroxylase (CYP11B1) Inhibitors for the Treatment of Cortisol Dependent Diseases” (ACS Med Chem Lett, 2011).

What is called inhibition is the change of the read-out against control, counted positive when it falls. What is called IC50 is the concentration needed to halve the response being measured. Low values mean greater potency in that assay, high ones weaker potency in that assay.

The target in data set [1] is T1, Cytochrome P450 11B2, mitochondrial (Homo sapiens, UniProt P19099).
T1 sequence (P19099 whole entry): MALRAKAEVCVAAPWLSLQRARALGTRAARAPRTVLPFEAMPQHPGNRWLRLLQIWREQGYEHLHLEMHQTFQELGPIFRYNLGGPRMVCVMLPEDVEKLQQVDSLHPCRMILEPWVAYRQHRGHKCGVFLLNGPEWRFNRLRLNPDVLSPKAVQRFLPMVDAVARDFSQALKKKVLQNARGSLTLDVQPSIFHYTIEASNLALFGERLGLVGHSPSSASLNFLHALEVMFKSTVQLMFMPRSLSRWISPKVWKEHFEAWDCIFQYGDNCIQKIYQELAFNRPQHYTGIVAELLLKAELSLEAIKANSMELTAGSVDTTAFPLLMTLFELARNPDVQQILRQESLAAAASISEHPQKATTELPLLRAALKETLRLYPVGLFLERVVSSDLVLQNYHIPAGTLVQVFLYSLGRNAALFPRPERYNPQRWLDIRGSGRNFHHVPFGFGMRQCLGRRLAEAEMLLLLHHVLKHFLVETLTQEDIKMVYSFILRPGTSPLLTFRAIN
Description: Inhibition of human CYP11B2 expressed in hamster V79 MZ cells using [3H] 11 deoxycorticosterone as substrate at 500 nM by HPLC radioflow detector. To be noted: v79, 0.5 µM. Format: cell-based.

Data set [2] is filed under the species Homo sapiens. Description: Selectivity ratio of IC50 for human CYP11B2 to IC50 for human CYP11B1.
The target in data set [3] is T2, CYP17 (Homo sapiens, UniProt P05093).
T2 sequence (P05093 whole entry): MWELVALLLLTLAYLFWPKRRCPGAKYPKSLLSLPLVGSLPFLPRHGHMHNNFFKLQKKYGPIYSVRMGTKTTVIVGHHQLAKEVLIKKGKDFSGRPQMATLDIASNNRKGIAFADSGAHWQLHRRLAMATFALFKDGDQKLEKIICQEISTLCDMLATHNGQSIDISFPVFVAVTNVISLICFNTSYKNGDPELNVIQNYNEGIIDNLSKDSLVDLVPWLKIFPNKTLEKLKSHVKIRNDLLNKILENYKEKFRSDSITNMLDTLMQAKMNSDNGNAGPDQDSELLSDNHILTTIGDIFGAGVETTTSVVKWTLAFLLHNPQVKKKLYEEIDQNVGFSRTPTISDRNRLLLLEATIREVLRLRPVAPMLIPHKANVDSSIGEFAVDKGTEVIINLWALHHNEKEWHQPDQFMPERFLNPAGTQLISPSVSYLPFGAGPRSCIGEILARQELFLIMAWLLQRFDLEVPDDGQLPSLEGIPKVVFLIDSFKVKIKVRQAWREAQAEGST
Nature of the data set: Inhibition of human recombinant CYP17 expressed in Escherichia coli using progesterone as substrate at 2 uM. To be noted: probe progesterone. Summed up: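 Recombinantly expressed human CYP17 with progesterone as substrate. Inhibition is reported as percent at an inhibitor concentration of 2.0 μM.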

Data set [4] has as its target T3, CYP19 (aromatase) (Homo sapiens, UniProt P11511).
T3 sequence (P11511 whole entry): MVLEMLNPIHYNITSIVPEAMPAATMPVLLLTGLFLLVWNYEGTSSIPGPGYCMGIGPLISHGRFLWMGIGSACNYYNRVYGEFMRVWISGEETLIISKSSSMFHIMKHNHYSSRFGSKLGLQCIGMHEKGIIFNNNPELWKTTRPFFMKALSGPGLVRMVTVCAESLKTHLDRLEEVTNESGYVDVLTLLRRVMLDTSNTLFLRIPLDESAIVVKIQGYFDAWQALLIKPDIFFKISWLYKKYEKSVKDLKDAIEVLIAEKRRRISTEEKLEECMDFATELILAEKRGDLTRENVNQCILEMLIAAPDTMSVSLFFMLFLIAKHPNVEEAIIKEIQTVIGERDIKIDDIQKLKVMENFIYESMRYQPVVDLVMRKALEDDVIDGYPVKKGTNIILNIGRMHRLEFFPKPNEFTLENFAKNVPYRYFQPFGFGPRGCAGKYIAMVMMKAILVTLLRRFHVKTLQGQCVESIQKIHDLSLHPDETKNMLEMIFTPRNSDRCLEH
Description: Inhibition of CYP19 in human placental microsomes using [1beta-3H]androstenedione as substrate at 0.5 uM. Conditions: probe [1beta-3H]androstenedione; call rule not given here.

Data set [5] has as its target T1, Cytochrome P450 11B2, mitochondrial. Description: Inhibition of human CYP11B2 expressed in hamster V79 MZ cells using [3H] 11 deoxycorticosterone as substrate by HPLC radioflow detector. Format: cell-based.
The target in data set [6] is T4, Cytochrome P450 11B1, mitochondrial (Homo sapiens, UniProt P15538).
T4 sequence (P15538 whole entry): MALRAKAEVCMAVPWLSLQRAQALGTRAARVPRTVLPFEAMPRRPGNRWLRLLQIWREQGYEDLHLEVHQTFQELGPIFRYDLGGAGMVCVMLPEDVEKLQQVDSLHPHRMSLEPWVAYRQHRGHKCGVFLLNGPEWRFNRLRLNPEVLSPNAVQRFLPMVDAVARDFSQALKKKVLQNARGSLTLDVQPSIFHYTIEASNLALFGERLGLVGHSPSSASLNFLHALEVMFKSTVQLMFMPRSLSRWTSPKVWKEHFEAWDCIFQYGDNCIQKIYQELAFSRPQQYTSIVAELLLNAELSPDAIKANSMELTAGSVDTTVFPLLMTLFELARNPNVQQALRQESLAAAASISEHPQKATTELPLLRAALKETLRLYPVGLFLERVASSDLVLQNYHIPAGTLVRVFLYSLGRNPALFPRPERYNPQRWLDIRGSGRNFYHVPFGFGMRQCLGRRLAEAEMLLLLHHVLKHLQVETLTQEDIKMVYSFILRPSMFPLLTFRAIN
Nature of the data set: Inhibition of human CYP11B1 expressed in hamster V79 MZ cells using [3H] 11 deoxycorticosterone as substrate by HPLC radioflow detector. Format: cell-based.

For the compound `c1cn(Cc2ccc(-c3cncnc3)nc2)cn1`, the “inhibition (INH)” value in data set [1] is reported as “Not Active”.
On to `c1cn(Cc2ccc(-c3ccsc3)nc2)cn1`, for which the Ratio IC50 in data set [2] came to 26. Besides, in data set [3], the inhibition at 2 µM was < 10%. In addition, the inhibition at 0.5 µM in data set [4] is < 10%.
As to `c1ccc(-c2cc(Cn3ccnc3)cnc2-c2ccccc2)cc1`, the Ratio IC50 in data set [2] stood at 2.4. For the same compound, the inhibition at 2 µM in data set [3] is < 10%. The inhibition at 0.5 µM in data set [4] was < 10%.
As for `COc1ccccc1-c1ccc(Cn2ccnc2)cn1`, in data set [2], the Ratio IC50 came out at 26. For the same compound, the inhibition at 2 µM in data set [3] is < 10%. Moreover, in data set [4], the inhibition at 0.5 µM is < 10%.
On to `c1cncc(Cn2ccnc2)c1`, for which the IC50 in data set [5] is > 1 µM.
As to `Fc1ccc(-c2ccc(Cn3ccnc3)cn2)cc1`, the Ratio IC50 in data set [2] was found to be 10. Also, the inhibition at 2 µM in data set [3] is < 10%. Further, the inhibition at 0.5 µM in data set [4] is < 10%.
Turning to `COc1ccc(-c2ccc(Cn3ccnc3)cn2)cn1`, the IC50 in data set [6] and in data set [5] was > 1 µM in each case.
Consider `c1ccc(-c2ccc(Cn3ccnc3)cn2)cc1`, for which the Ratio IC50 in data set [2] was 18.
As to `Clc1ccc(-c2ccc(Cn3ccnc3)cn2)s1`, the Ratio IC50 in data set [2] was 2.6. Moreover, in data set [4], at 0.5 µM the inhibition was 30%.
As for `Fc1cccc(-c2ccc(Cn3ccnc3)cn2)c1`, the inhibition at 2 µM in data set [3] was < 10%. Moreover, in data set [4], the inhibition at 0.5 µM is < 10%. The IC50 in data set [5] is > 1 µM.
For the compound `Brc1ccc(Cn2ccnc2)cn1`, the IC50 in data set [5] is > 1 µM.
As for `N#Cc1ncccc1Cn1ccnc1`, the IC50 in data set [5] is > 1 µM.
As to `c1ccc2c(-c3ccc(Cn4ccnc4)cn3)cccc2c1`, the Ratio IC50 in data set [2] is 49. The inhibition at 2 µM in data set [3] is < 10%. Also, the inhibition at 0.5 µM in data set [4] was < 10%.
In the case of `Cc1ccc(-c2ccc(Cn3ccnc3)cn2)cc1N`, in data set [3], the inhibition at 2 µM is < 10%. The inhibition at 0.5 µM in data set [4] is < 10%. In data set [5], the IC50 was > 1 µM.
Regarding `N#Cc1ccc(-c2ccc(Cn3ccnc3)cn2)cc1`, the IC50 in data set [5] is > 1 µM.
`c1cn(Cc2ccc(-c3ccoc3)nc2)cn1`: the Ratio IC50 in data set [2] amounted to 37. In addition, the inhibition at 2 µM in data set [3] is < 10%. The inhibition at 0.5 µM in data set [4] was < 10%.
As for `Oc1ccc(-c2ccc(Cn3ccnc3)cn2)cc1F`, in data set [2], the Ratio IC50 is 14.
Take `COc1ccc(-c2ccc(Cn3ccnc3)cn2)cc1OC`: the concentration for half-maximal inhibition (IC50) in data set [6] and in data set [5] was > 1 µM each time. Further, the inhibition at 2 µM in data set [3] is < 10%. In addition, the inhibition at 0.5 µM in data set [4] was < 10%.
Regarding `c1cc(-c2ccc(Cn3ccnc3)cn2)ccn1`, in data set [2], the Ratio IC50 amounted to 3.5.
On to `Fc1ccccc1-c1ccc(Cn2ccnc2)cn1`, for which the Ratio IC50 in data set [2] turned out to be 24. Moreover, the inhibition at 2 µM in data set [3] was < 10%. In addition, the inhibition at 0.5 µM in data set [4] was < 10%.
As to `c1cc(Cn2ccnc2)ccn1`, in data set [5], the IC50 was > 1 µM.
With `Nc1ccccc1-c1ccc(Cn2ccnc2)cn1`, the Ratio IC50 in data set [2] worked out at 21. Also, the inhibition at 2 µM in data set [3] was < 10%. For the same compound, the inhibition at 0.5 µM in data set [4] is < 10%.
For `c1ccc2c(-c3ccc(Cn4ccnc4)cn3)csc2c1`, the Ratio IC50 in data set [2] was 29. In data set [3], the inhibition at 2 µM was < 10%. For the same compound, the inhibition at 0.5 µM in data set [4] was < 10%.
Regarding `c1ccc2oc(-c3ccc(Cn4ccnc4)cn3)cc2c1`, in data set [5], the IC50 was > 1 µM.
For the compound `c1ccc(N(c2ccccc2)c2ccc(-c3ccc(Cn4ccnc4)cn3)cc2)cc1`, in data set [3], the inhibition at 2 µM is < 10%. Moreover, the inhibition at 0.5 µM in data set [4] was < 10%. In addition, the “inhibition (INH)” value in data set [1] was “Not Active”.
With `c1ccc2c(-c3ccc(Cn4ccnc4)cn3)cncc2c1`, in data set [2], the Ratio IC50 worked out at 10.
On to `c1coc(-c2cc(Cn3ccnc3)cnc2-c2ccco2)c1`, for which, in data set [2], the Ratio IC50 turned out to be 29.
On to `O=Cc1ccc(-c2ccc(Cn3ccnc3)cn2)s1`, for which, in data set [2], the Ratio IC50 came to 16. In addition, in data set [3], the inhibition at 2 µM was < 10%. Besides, in data set [4], testing at 0.5 µM gave an inhibition of 19%.
Turning to `COc1ccc(-c2ccc(Cn3ccnc3)cn2)cc1`, the inhibition at 2 µM in data set [3] is < 10%. In addition, the inhibition at 0.5 µM in data set [4] was < 10%. Further, the IC50 in data set [5] is > 1 µM.
With `c1coc(-c2ccc(Cn3ccnc3)cn2)c1`, the Ratio IC50 in data set [2] is 31. Also, the inhibition at 2 µM in data set [3] is < 10%. Moreover, the inhibition at 0.5 µM in data set [4] was < 10%.
In the case of `Fc1ccc(-c2ccc(Cn3ccnc3)cn2)cc1F`, in data set [2], the Ratio IC50 came to 5. Further, the inhibition at 2 µM in data set [3] is < 10%. The inhibition at 0.5 µM in data set [4] was < 10%.
In the case of `Clc1ncc(Cn2ccnc2)cc1Br`, the Ratio IC50 in data set [2] amounted to 3.4.
The same measure, in the same setting: as for `c1ccc2sc(-c3ccc(Cn4ccnc4)cn3)cc2c1`, the figure is 1; as for `c1ccc2cc(-c3ccc(Cn4ccnc4)cn3)ccc2c1`, 3.2.
As to `Clc1ncc(Cn2ccnc2)cc1-c1cccs1`, the Ratio IC50 in data set [2] is 6. Also, the IC50 in data set [6] turned out to be 0.073 µM; in data set [5], 0.416 µM. Moreover, the inhibition at 2 µM in data set [3] was < 10%. Also, the inhibition at 0.5 µM in data set [4] was < 10%.
As for `Nc1cccc(-c2ccc(Cn3ccnc3)cn2)c1`, the Ratio IC50 in data set [2] turned out to be 31. Besides, the inhibition at 2 µM in data set [3] is < 10%. In data set [4], the inhibition at 0.5 µM is < 10%.
Regarding `c1csc(-c2ccc(Cn3ccnc3)cn2)c1`, the Ratio IC50 in data set [2] was found to be 17. In data set [3], the inhibition at 2 µM was < 10%. Also, the inhibition at 0.5 µM in data set [4] was < 10%.
For the compound `c1csc(-c2ncccc2Cn2ccnc2)c1`, in data set [2], the Ratio IC50 amounted to 16. Also, in data set [3], the inhibition at 2 µM was < 10%. Moreover, the inhibition at 0.5 µM in data set [4] is < 10%.
As to `c1cncc(-c2ccc(Cn3ccnc3)cn2)c1`, the Ratio IC50 in data set [2] is 8.
Turning to `Brc1ncccc1Cn1ccnc1`, the Ratio IC50 in data set [2] stood at 15. In data set [3], the inhibition at 2 µM was < 10%. Moreover, in data set [4], the inhibition at 0.5 µM was < 10%.
For the compound `O=Cc1ccc(-c2ccc(Cn3ccnc3)cn2)cc1`, the inhibition at 2 µM in data set [3] was < 10%. The inhibition at 0.5 µM in data set [4] was < 10%. Moreover, the IC50 in data set [5] is > 1 µM.
In the case of `Nc1ccc(-c2ccc(Cn3ccnc3)cn2)cc1`, the Ratio IC50 in data set [2] came to 5. Besides, the inhibition at 2 µM in data set [3] is < 10%. For the same compound, the inhibition at 0.5 µM in data set [4] was < 10%.
As to `N#Cc1cccc(-c2ccc(Cn3ccnc3)cn2)c1`, the IC50 in data set [5] was > 1 µM.
